Assay results reported in ChEMBL document CHEMBL4311977, “Design and synthesis of parthenolide and 5-fluorouracil conjugates as potential anticancer agents against drug resistant hepatocellular carcinoma” (Eur J Med Chem, 2019).
Activity calls are given as the source filed them. The rule behind the calls is not given here.

Tests used:
Bel7402/5-FU [1] = assay: Induction of apoptosis in human Bel7402/5-FU assessed as early apoptotic cells at 5 uM incubated for 48 hrs by annexinV-FITC/propidium iodide staining based flow cytometry (reference value: 20.1 %)
Bel7402/5-FU [2] = assay: Antiproliferative activity against human Bel7402/5-FU incubated for 72 hrs by MTT assay; format: functional, cell-based
How it was run: (§1)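 Bel-7402 and its 5-FU-resistant subline were kept in RPMI-1640 with 10% FBS and 1% penicillin/streptomycin at 37 °C under 5% CO2. Cells were seeded at 5000 per well and left for 12 h, then exposed to a concentration series for 72 h. MTT stock (5 mg/mL) was added for 4 h and the product dissolved in DMSO. OD was read at 570 nm and IC50 obtained by curve fitting.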

Bel7402/5-FU [3] = assay: Induction of apoptosis in human Bel7402/5-FU assessed as apoptotic cells at 2.5 uM incubated for 48 hrs by annexinV-FITC/propidium iodide staining based flow cytometry (reference value: 3.37 +/- 0.47 %)
Bel7402/5-FU [4] = assay: Induction of apoptosis in human Bel7402/5-FU cells assessed as upregulation of Bim expression at 0.5 to 5 uM incubated for 24 hrs by Western blot analysis; format: functional, cell-based
How it was run: (§2)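 Bel-7402/5-FU cells were seeded at 5 × 10⁵ per well and left 12 h, then treated with four concentrations (0.5, 1, 2, 5) for 24 h. Cells were PBS-washed and lysed in RIPA on ice for 30 min, then denatured at 100 °C for 5 min. Lysates went through SDS-PAGE and PVDF transfer, 5% milk blocking for 1 h at room temperature, primary antibodies, and HRP secondary for 2 h at room temperature.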

Bel7402/5-FU [5] = assay: Induction of apoptosis in human Bel7402/5-FU assessed as early apoptotic cells at 1 uM incubated for 48 hrs by annexinV-FITC/propidium iodide staining based flow cytometry (reference value: 20.1 to 20.3 %)
Bel7402/5-FU [6] = assay: Induction of apoptosis in human Bel7402/5-FU assessed as necrotic cells at 5 uM incubated for 48 hrs by annexinV-FITC/propidium iodide staining based flow cytometry (reference value: 0.157 %)
Bel-7402 = assay: Antiproliferative activity against human Bel7402 incubated for 72 hrs by MTT assay; format: functional, cell-based; conditions: Bel-7402, 72 h
How it was run: as §1

Bel7402/5-FU [7] = assay: Down regulation of MDR1 expression in human Bel7402/5-FU cells incubated for 24 hrs by western blot analysis; format: functional, cell-based
How it was run: as §2

[8] = Therapeutic index, ratio of IC50 for mouse 3T3 cells to IC50 for human Bel7402/5-FU cells; format: toxicity; conditions: mouse 3T3 cells versus human Bel7402/5-FU cells, read-out: TI
Bel7402/5-FU [9] = assay: Induction of apoptosis in human Bel7402/5-FU assessed as viable cells at 1 uM incubated for 48 hrs by annexinV-FITC/propidium iodide staining based flow cytometry (reference value: 96.9 to 97.1 %)
Bel7402/5-FU [10] = assay: Induction of apoptosis in human Bel7402/5-FU cells assessed as increase in irregular nuclear morphology incubated for 48 hrs by DAPI staining based fluorescence microscopic analysis; format: functional, cell-based
How it was run: (§3)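 Bel-7402/5-FU cells were seeded at 5 × 10⁵ per well and left 12 h, then exposed at three concentrations (1, 2, 5) for 48 h. Cells were washed three times in PBS and stained with DAPI for 10 min at room temperature. Nuclear morphology was scored by fluorescence microscopy.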

NIH3T3 = assay: Cytotoxicity against mouse 3T3 cells; format: cell-based
Bel7402/5-FU [11] = assay: Induction of apoptosis in human Bel7402/5-FU assessed as necrotic cells at 1 uM incubated for 48 hrs by annexinV-FITC/propidium iodide staining based flow cytometry (reference value: 0.024 to 0.157 %)
Bel7402/5-FU [12] = assay: Induction of apoptosis in human Bel7402/5-FU assessed as apoptotic cells at 1 uM incubated for 48 hrs by annexinV-FITC/propidium iodide staining based flow cytometry (reference value: 3.37 +/- 0.47 %)
Bel7402/5-FU [13] = assay: Induction of apoptosis in human Bel7402/5-FU cells assessed as downregulation of Bcl-2 expression at 0.5 to 5 uM incubated for 24 hrs by Western blot analysis; format: functional, cell-based
How it was run: as §2

Bel7402/5-FU [14] = assay: Down regulation of Pgp expression in human Bel7402/5-FU cells at 0.5 uM incubated for 24 hrs by flow cytometry
Bel7402/5-FU [15] = assay: Induction of apoptosis in human Bel7402/5-FU assessed as late apoptotic cells at 1 uM incubated for 48 hrs by annexinV-FITC/propidium iodide staining based flow cytometry (reference value: 0.268 to 0.945 %)
Bel7402/5-FU [16] = assay: Increase in ADR intracellular accumulation in human Bel7402/5-FU cells preincubated for 24 hrs followed by adriamycin addition measured after 1 hr by flow cytometry
Bel7402/5-FU [17] = assay: Induction of apoptosis in human Bel7402/5-FU assessed as apoptotic cells at 0.5 uM incubated for 48 hrs by annexinV-FITC/propidium iodide staining based flow cytometry (reference value: 3.37 +/- 0.47 %)
Bel7402/5-FU [18] = assay: Induction of apoptosis in human Bel7402/5-FU cells assessed as downregulation of Bcl-xl expression at 0.5 to 5 uM incubated for 24 hrs by Western blot analysis; format: functional, cell-based
How it was run: as §2

Bel7402/5-FU [19] = assay: Induction of apoptosis in human Bel7402/5-FU cells assessed as upregulation of Bax expression at 0.5 to 5 uM incubated for 24 hrs by Western blot analysis; format: functional, cell-based
How it was run: as §2

Bel7402/5-FU [20] = assay: Induction of apoptosis in human Bel7402/5-FU cells assessed as increase in apoptotic bodies incubated for 48 hrs by DAPI staining based fluorescence microscopic analysis; format: functional, cell-based
How it was run: as §3

Bel7402/5-FU [21] = assay: Induction of apoptosis in human Bel7402/5-FU assessed as early apoptotic cells at 2.5 uM incubated for 48 hrs by annexinV-FITC/propidium iodide staining based flow cytometry (reference value: 20.1 to 20.3 %)
Bel7402/5-FU [22] = assay: Induction of apoptosis in human Bel7402/5-FU assessed as late apoptotic cells at 5 uM incubated for 48 hrs by annexinV-FITC/propidium iodide staining based flow cytometry (reference value: 0.945 %)
Bel7402/5-FU [23] = assay: Down regulation of ABCG2 expression in human Bel7402/5-FU cells incubated for 24 hrs by western blot analysis; format: functional, cell-based
How it was run: as §2

Compound: C=C1C(=O)O[C@H]2[C@H]1CC/C(COC(=O)Cn1cc(F)c(=O)n(Cc3ccc(C(F)(F)F)cc3)c1=O)=C\CC[C@@]1(C)O[C@@H]21
- Activity (Bel7402/5-FU [1]): 18.1 - 82.7%
- IC50 (Bel7402/5-FU [2]): 2.25 µM
- Activity (Bel7402/5-FU [3]): 14.43%
- Activity (Bel7402/5-FU [4]): Active
- Activity (Bel7402/5-FU [5]): 3.5%
- Activity (Bel7402/5-FU [6]): 1.49 - 1.75%
- IC50 (Bel-7402): 2.25 µM
- Activity (Bel7402/5-FU [7]): Dose-dependent effect
- selectivity ratio [8]: 2.3
- viability at 1 µM (Bel7402/5-FU [9]): 94.3%
- Activity (Bel7402/5-FU [10]): Dose-dependent effect
- IC50 (NIH3T3): 5.2 µM
- Activity (Bel7402/5-FU [11]): 1.9%
- Activity (Bel7402/5-FU [12]): 4.9%
- Activity (Bel7402/5-FU [13]): Active
- Activity (Bel7402/5-FU [14]): Active
- Activity (Bel7402/5-FU [15]): 0.909%
- Activity (Bel7402/5-FU [16]): Dose-dependent effect
- Activity (Bel7402/5-FU [17]): 3.97%
- Activity (Bel7402/5-FU [18]): Active
- Activity (Bel7402/5-FU [19]): Active
- Activity (Bel7402/5-FU [20]): Dose-dependent effect
- Activity (Bel7402/5-FU [21]): 7.75%
- Activity (Bel7402/5-FU [22]): 19.5 - 46.1%
- Activity (Bel7402/5-FU [23]): Dose-dependent effect
